Laboratory results as given in ChEMBL document CHEMBL1155317, “Design and optimisation of potent gp120-CD4 inhibitors” (Bioorg Med Chem Lett, 2009).

How the values were obtained:
[1] = Inhibition of HIV1 NL4-3 gp160 assessed as inhibition of interaction between gp120 and host CD4 receptor by cell-cell fusion assay; set-up: species or system Human immunodeficiency virus 1
[2] = tested on: Human immunodeficiency virus 1; assay: Antiviral activity against Human immunodeficiency virus 1 NL4-3 infected HeLaP4 cells after 5 days by beta-galactosidase reporter assay; assay type: functional, organism-based; conditions: Human immunodeficiency virus 1, NL4-3, HeLaP4, 120 h
Method in brief: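 HeLa-P4 cells were premixed with NL4-3 virus and added at 10^5 cells/mL to wells containing diluted compound. Plates were incubated for 5 days at 37 °C in humidified 5% CO₂. Infection was quantified with a β-galactosidase reporter assay.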

[3] = Fraction of compound absorbed in rat at 1 mg/kg, iv and 1 mg/kg, po; assay type: ADME, organism-based; conditions: in vivo, read-out: Fabs
Rattus norvegicus [4] = assay: Unbound volume of distribution in rat at 1 mg/kg, iv and 1 mg/kg, po; assay type: ADME, organism-based; conditions: in vivo
[5] = Half life in rat at 1 mg/kg, iv and 1 mg/kg, po; assay type: ADME, organism-based; conditions: in vivo
[6] = Clearance in rat at 1 mg/kg, iv and 1 mg/kg, po; assay type: ADME, organism-based; conditions: in vivo
[7] = Bioavailability in rat at 1 mg/kg; assay type: ADME, organism-based; conditions: in vivo
Rattus norvegicus [8] = assay: Unbound clearance in rat at 1 mg/kg, iv and 1 mg/kg, po; assay type: ADME, organism-based; conditions: in vivo

C[C@H](Oc1cccc2nc(N(C)C)ccc12)C(=O)N1CCN(C(=O)c2ccccc2)C[C@H]1C
IC50 [1]: 3200 nM

CNC(=O)c1cc(OC)c(O[C@@H](C)C(=O)N2CCN(c3nccn3CC3CC3)C[C@H]2C)cn1
IC50 [1]: 1900 nM

CNC(=O)c1cc(OC)c(O[C@@H](C)C(=O)N2CCN(c3n[nH]c4ccccc34)C[C@H]2C)cn1
IC50 [1]: 42 nM
IC50 [2]: 979 nM

CNC(=O)c1cc(OC)c(O[C@@H](C)C(=O)N2CCN(c3nccc4[nH]ccc34)C[C@H]2C)cn1
IC50 [1]: 29 nM
IC50 [2]: > 1000 nM

CC(Oc1ccnc2ccccc12)C(=O)N1CCN(C(=O)c2ccccc2)C[C@H]1C (some centres not stated)
IC50 [1]: 7430 nM

CC(Oc1cccc2ccccc12)C(=O)N1CCN(C(=O)c2ccccc2)C[C@H]1C (some centres not stated)
IC50 [1]: 123 nM
IC50 [2]: 1070 nM

CNC(=O)c1ccc(O[C@@H](C)C(=O)N2CCN(C(=O)c3ccccc3)C[C@H]2C)c2c(C)n[nH]c12
IC50 [1]: > 10000 nM

Cc1n[nH]c2cccc(OC(C)C(=O)N3CCN(C(=O)c4ccccc4)C[C@H]3C)c12 (some centres not stated)
IC50 [1]: 16 nM
IC50 [2]: 36 nM

CC(Oc1cccc2cccnc12)C(=O)N1CCN(C(=O)c2ccccc2)C[C@H]1C (some centres not stated)
IC50 [1]: 433 nM
IC50 [2]: 449 nM

CC(Oc1cccc2ccncc12)C(=O)N1CCN(C(=O)c2ccccc2)C[C@H]1C (some centres not stated)
IC50 [1]: 575 nM
IC50 [2]: 2040 nM

CNC(=O)c1cc(OC)c(O[C@@H](C)C(=O)N2CCN(c3ncnc4[nH]cnc34)C[C@H]2C)cn1
IC50 [1]: 296 nM

CC(Oc1cncc2ccccc12)C(=O)N1CCN(C(=O)c2ccccc2)C[C@H]1C (some centres not stated)
IC50 [1]: 9370 nM

CNc1ccc2c(O[C@@H](C)C(=O)N3CCN(C(=O)c4ccccc4)C[C@H]3C)cccc2n1
Fa [3]: 60%
Vdu (Rattus norvegicus [4]): 10.5 L/kg
half-life [5]: 54 min
IC50 [1]: 5 nM
clearance [6]: 27 mL/min/kg
bioavailability [7]: 42%
CL free (Rattus norvegicus [8]): 129 mL/min/kg
IC50 [2]: 13 nM

CC(Oc1cccc2c(=O)[nH]ccc12)C(=O)N1CCN(C(=O)c2ccccc2)C[C@H]1C (some centres not stated)
IC50 [1]: 68 nM
IC50 [2]: 1050 nM

Cc1nn(C)c2cccc(OC(C)C(=O)N3CCN(C(=O)c4ccccc4)C[C@H]3C)c12 (some centres not stated)
IC50 [1]: 15 nM
IC50 [2]: 79 nM

CNC(=O)c1cc(OC)c(O[C@@H](C)C(=O)N2CCN(c3ncccn3)C[C@H]2C)cn1
IC50 [1]: 71 nM
IC50 [2]: 1620 nM
